# Test results: ChEMBL document CHEMBL3632581, “Dimers of Melampomagnolide B Exhibit Potent Anticancer Activity against Hematological and Solid Tumor Cells” (J Med Chem, 2015)
# What was measured:
# MCF7 = experiment: Cytotoxicity against human MCF7 cells after 48 hrs by SRB assay; format: functional; conditions: MCF7, 48 h; for CC50: read-out: LC50 (the source's name)
# Method in brief: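 NCI-60 screen: cells in RPMI 1640 with 5% FBS and 2 mM L-glutamine, preincubated 24 h at 37 °C. Compound was then added for 48 h at five concentrations (10−4 to 10−8 M). Cells were fixed with cold TCA and stained with 0.4% SRB in 1% acetic acid, and OD read at 515 nm. GI50 is the concentration halving net protein increase versus control.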
# A549 = experiment: Cytotoxicity against human A549 cells after 48 hrs by SRB assay; format: functional; conditions: A549, 48 h; for CC50: read-out: LC50 (the source's name)
# Method in brief: (§1)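 NCI-60 five-dose screen at 10−8 to 10−4 M. Cells were plated at 5,000–40,000/well in RPMI 1640 with 5% FBS and 2 mM L-glutamine, then preincubated 24 h, and time-zero plates were TCA-fixed. Compound was added from DMSO stocks and exposed 48 h at 37 °C. Cells were TCA-fixed, SRB-stained, and read at 515 nm. LC50 is the concentration halving the cell population through cell death.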
# Malme-3M = experiment: Cytotoxicity against human MALME-3M cells after 48 hrs by SRB assay; format: functional; conditions: for CC50: read-out: LC50 (the source's name); method in brief: as §1
# COLO 205 = experiment: Cytotoxicity against human COLO205 cells after 48 hrs by SRB assay; format: functional; conditions: COLO 205, 48 h; for CC50: read-out: LC50 (the source's name); method in brief: as §1
# HT-29 = experiment: Cytotoxicity against human HT-29 cells after 48 hrs by SRB assay; format: functional; conditions: HT-29, 48 h; for CC50: read-out: LC50 (the source's name); method in brief: as §1
# UACC-257 = experiment: Cytotoxicity against human UACC257 cells after 48 hrs by SRB assay; format: functional; conditions: UACC-257, 48 h; for CC50: read-out: LC50 (the source's name)
# Method in brief: (§2)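 NCI-60 screen: cells grown in RPMI 1640 with 5% FBS and 2 mM L-glutamine, plated at 5,000–40,000 cells/well by doubling time, and preincubated 24 h at 37 °C before drug. Drug was diluted from DMSO stock and given at five concentrations, 10−4 to 10−8 M, for 48 h. Cells fixed with cold TCA, SRB stained, OD read at 515 nm against time-zero and vehicle plates. LC50 taken as the concentration that halves cell population through cell death.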
# SF-539 = experiment: Cytotoxicity against human SF539 cells after 48 hrs by SRB assay; format: functional; conditions: SF-539, 48 h; for CC50: read-out: LC50 (the source's name); method in brief: as §1
# CCRF-CEM = experiment: Cytotoxicity against human CCRF-CEM cells after 48 hrs by SRB assay; format: functional; conditions: for CC50: read-out: LC50 (the source's name); method in brief: as §1
# HL-60(TB) = experiment: Cytotoxicity against human HL-60(TB) cells after 48 hrs by SRB assay; format: functional; conditions: HL-60, 48 h; for CC50: read-out: LC50 (the source's name); method in brief: as §1
# [1] = Antileukemic activity against human M9-ENL1 cells after 24 hrs by annexin V/7-AAD staining-based flow cytometric analysis; format: functional, cell-based
# Method in brief: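 M9-ENL1 cells in alpha-MEM with 5% human plasma, 20% FBS, SCF, IL-3, IL-7 and FLT3. Drug came from a DMSO stock diluted in PBS (≤0.5% DMSO final), for 24 h over 0.5-10 μM. Cells negative for both annexin V and 7-AAD were taken as non-apoptotic and normalized to vehicle. EC50 read from dose-response curves, triplicate.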
# SF-295 = experiment: Cytotoxicity against human SF295 cells after 48 hrs by SRB assay; format: functional; conditions: SF-295, 48 h; for CC50: read-out: LC50 (the source's name); method in brief: as §1
# SK-MEL-28 = experiment: Cytotoxicity against human SK-MEL-28 cells after 48 hrs by SRB assay; format: functional; conditions: SK-MEL-28, 48 h; for CC50: read-out: LC50 (the source's name); method in brief: as §1
# NCI-H460 = experiment: Cytotoxicity against human NCI-H460 cells after 48 hrs by SRB assay; format: functional; conditions: NCI-H460, 48 h; for CC50: read-out: LC50 (the source's name); method in brief: as §1
# OVCAR-5 = experiment: Cytotoxicity against human OVCAR5 cells after 48 hrs by SRB assay; format: functional; conditions: OVCAR-5, 48 h; for CC50: read-out: LC50 (the source's name); method in brief: as §1
# ACHN = experiment: Cytotoxicity against human ACHN cells after 48 hrs by SRB assay; format: functional; conditions: for CC50: read-out: LC50 (the source's name); method in brief: as §1
# SN12C = experiment: Cytotoxicity against human SN12C cells after 48 hrs by SRB assay; format: functional; conditions: for CC50: read-out: LC50 (the source's name); method in brief: as §1
# TK-10 = experiment: Cytotoxicity against human TK10 cells after 48 hrs by SRB assay; format: functional; conditions: TK-10, 48 h; for CC50: read-out: LC50 (the source's name); method in brief: as §2
# HOP-92 = experiment: Cytotoxicity against human HOP92 cells after 48 hrs by SRB assay; format: functional; conditions: HOP-92, 48 h; for CC50: read-out: LC50 (the source's name); method in brief: as §1
# A498 = experiment: Cytotoxicity against human A498 cells after 48 hrs by SRB assay; format: functional; conditions: A498, 48 h; for CC50: read-out: LC50 (the source's name); method in brief: as §1
# [2] = Antileukemic activity against human AML01 cells after 24 hrs by annexin V/7-AAD staining-based flow cytometric analysis; format: functional, cell-based
# Method in brief: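 Primary AML specimens from consenting donors, isolated by Ficoll-Paque gradient and sometimes cryopreserved. Cells were held 1 h in serum-free IMDM with 20% BIT 9500, LDL and β-mercaptoethanol before drug (DMSO stock diluted in PBS, ≤0.5% DMSO final). Exposure was 24 h over 0.5-10 μM. Annexin V/7-AAD double-negative cells, normalized to vehicle, gave the EC50. Run in triplicate.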
# MOLT-4 = experiment: Cytotoxicity against human MOLT4 cells after 48 hrs by SRB assay; format: functional; conditions: MOLT-4, 48 h; for CC50: read-out: LC50 (the source's name); method in brief: as §1
# NCI-H226 = experiment: Cytotoxicity against human NCI-H226 cells after 48 hrs by SRB assay; format: functional; conditions: NCI-H226, 48 h; for CC50: read-out: LC50 (the source's name); method in brief: as §1
# HCT-116 = experiment: Cytotoxicity against human HCT116 cells after 48 hrs by SRB assay; format: functional; conditions: HCT-116, 48 h; for CC50: read-out: LC50 (the source's name); method in brief: as §1
# [3] = Potency index, ratio of parthenolide EC50 to compound EC50 for human M9-ENL1 cells; format: functional
# SR = experiment: Cytotoxicity against human SR cells after 48 hrs by SRB assay; format: functional; conditions: for CC50: read-out: LC50 (the source's name); method in brief: as §2
# MDA-MB-435 = experiment: Cytotoxicity against human MDA-MB-435 cells after 48 hrs by SRB assay; format: functional; conditions: MDA-MB-435, 48 h; for CC50: read-out: LC50 (the source's name); method in brief: as §1
# CAKI-1 = experiment: Cytotoxicity against human Caki1 cells after 48 hrs by SRB assay; format: functional; conditions: CAKI-1, 48 h; for CC50: read-out: LC50 (the source's name); method in brief: as §1
# [4] = Cytotoxicity against human NCI-ADR-RES cells after 48 hrs by SRB assay; format: functional; conditions: for CC50: read-out: LC50 (the source's name); method in brief: as §1
# KM12 = experiment: Cytotoxicity against human KM12 cells after 48 hrs by SRB assay; format: functional; conditions: KM12, 48 h; for CC50: read-out: LC50 (the source's name); method in brief: as §1
# MDA-MB-231 = experiment: Cytotoxicity against human MDA-MB-231 cells after 48 hrs by SRB assay; format: functional; conditions: MDA-MB-231, 48 h; method in brief: as §1
# SF-268 = experiment: Cytotoxicity against human SF268 cells after 48 hrs by SRB assay; format: functional; conditions: SF-268, 48 h; for CC50: read-out: LC50 (the source's name); method in brief: as §1
smiles,measurement,setting,value
C=C1C(=O)O[C@H]2[C@H]1CC/C(COC(=O)NCCCCCNC(=O)OC/C1=C/CC[C@@]3(C)O[C@H]3[C@H]3OC(=O)C(=C)[C@@H]3CC1)=C\CC[C@@]1(C)O[C@@H]21,GI50,MCF7,390 nM
same,CC50,MCF7,6200 nM
same,GI50,A549,14900 nM
same,CC50,A549,71700 nM
same,GI50,Malme-3M,2060 nM
same,CC50,Malme-3M,27300 nM
same,GI50,COLO 205,520 nM
same,CC50,COLO 205,7970 nM
same,GI50,HT-29,510 nM
same,CC50,HT-29,4850 nM
same,GI50,UACC-257,2070 nM
same,CC50,UACC-257,42400 nM
same,GI50,SF-539,1920 nM
same,CC50,SF-539,12700 nM
same,GI50,CCRF-CEM,280 nM
same,CC50,CCRF-CEM,> 100000 nM
same,GI50,HL-60(TB),310 nM
same,CC50,HL-60(TB),> 100000 nM
same,EC50,[1],570 nM
same,GI50,SF-295,11100 nM
same,CC50,SF-295,65200 nM
same,GI50,SK-MEL-28,1580 nM
same,CC50,SK-MEL-28,12600 nM
same,GI50,NCI-H460,4340 nM
same,CC50,NCI-H460,50700 nM
same,GI50,OVCAR-5,1670 nM
same,CC50,OVCAR-5,7470 nM
same,GI50,ACHN,3050 nM
same,CC50,ACHN,35400 nM
same,GI50,SN12C,2490 nM
same,CC50,SN12C,45500 nM
same,GI50,TK-10,1820 nM
same,CC50,TK-10,11800 nM
same,GI50,HOP-92,1300 nM
same,CC50,HOP-92,8610 nM
same,GI50,A498,6240 nM
same,CC50,A498,47500 nM
same,EC50,[2],1600 nM
same,GI50,MOLT-4,1480 nM
same,CC50,MOLT-4,> 100000 nM
same,GI50,NCI-H226,2560 nM
same,CC50,NCI-H226,30900 nM
same,GI50,HCT-116,540 nM
same,CC50,HCT-116,4560 nM
same,Ratio EC50,[3],2
same,GI50,SR,380 nM
same,CC50,SR,> 100000 nM
same,GI50,MDA-MB-435,1510 nM
same,CC50,MDA-MB-435,7300 nM
same,GI50,CAKI-1,16100 nM
same,CC50,CAKI-1,68100 nM
same,GI50,[4],70000 nM
same,CC50,[4],> 100000 nM
same,GI50,KM12,6530 nM
same,CC50,KM12,54200 nM
same,GI50,MDA-MB-231,1470 nM
same,LC50,MDA-MB-231,6400 nM
same,GI50,SF-268,3080 nM
same,CC50,SF-268,42300 nM
C=C1C(=O)O[C@H]2[C@H]1CC/C(COC(=O)NCCCCCCCCNC(=O)OC/C1=C/CC[C@@]3(C)O[C@H]3[C@H]3OC(=O)C(=C)[C@@H]3CC1)=C\CC[C@@]1(C)O[C@@H]21,GI50,MCF7,220 nM
same,CC50,MCF7,4300 nM
same,GI50,A549,1700 nM
same,CC50,A549,7260 nM
same,GI50,Malme-3M,190 nM
same,CC50,Malme-3M,920 nM
same,GI50,COLO 205,300 nM
same,CC50,COLO 205,3990 nM
same,GI50,HT-29,220 nM
same,CC50,HT-29,2270 nM
same,GI50,UACC-257,840 nM
same,CC50,UACC-257,8510 nM
same,GI50,SF-539,230 nM
same,CC50,SF-539,2260 nM
same,GI50,CCRF-CEM,250 nM
same,CC50,CCRF-CEM,> 100000 nM
same,GI50,HL-60(TB),260 nM
same,CC50,HL-60(TB),> 100000 nM
same,EC50,[1],2000 nM
same,GI50,SF-295,1950 nM
same,CC50,SF-295,16200 nM
same,GI50,SK-MEL-28,200 nM
same,CC50,SK-MEL-28,2120 nM
same,GI50,NCI-H460,1750 nM
same,CC50,NCI-H460,9020 nM
same,GI50,OVCAR-5,260 nM
same,CC50,OVCAR-5,4040 nM
same,GI50,ACHN,250 nM
same,CC50,ACHN,2850 nM
same,GI50,SN12C,260 nM
same,CC50,SN12C,5490 nM
same,GI50,TK-10,280 nM
same,CC50,TK-10,2950 nM
same,GI50,HOP-92,170 nM
same,CC50,HOP-92,2290 nM
same,GI50,A498,1690 nM
same,CC50,A498,5830 nM
same,EC50,[2],2600 nM
same,GI50,MOLT-4,330 nM
same,CC50,MOLT-4,> 100000 nM
same,GI50,NCI-H226,1810 nM
same,CC50,NCI-H226,21100 nM
same,GI50,HCT-116,190 nM
same,CC50,HCT-116,830 nM
same,Ratio EC50,[3],2
same,GI50,SR,310 nM
same,CC50,SR,> 100000 nM
same,GI50,MDA-MB-435,240 nM
same,CC50,MDA-MB-435,3740 nM
same,GI50,CAKI-1,650 nM
same,CC50,CAKI-1,4790 nM
same,GI50,[4],3910 nM
same,CC50,[4],82000 nM
same,GI50,KM12,1290 nM
same,CC50,KM12,7490 nM
same,GI50,MDA-MB-231,200 nM
same,LC50,MDA-MB-231,1240 nM
same,GI50,SF-268,990 nM
same,CC50,SF-268,7240 nM
